Data taken from ChEMBL document CHEMBL4043282, “Discovery of the First Potent, Selective, and Orally Bioavailable Signal Peptide Peptidase-Like 2a (SPPL2a) Inhibitor Displaying Pronounced Immunomodulatory Effects In Vivo” (J Med Chem, 2018).

Legend:
[1] = biological target: T1, Signal peptide peptidase-like 2A (Mus musculus) (UniProt Q9JJF9); conditions: 2 uM
T1 sequence (whole entry): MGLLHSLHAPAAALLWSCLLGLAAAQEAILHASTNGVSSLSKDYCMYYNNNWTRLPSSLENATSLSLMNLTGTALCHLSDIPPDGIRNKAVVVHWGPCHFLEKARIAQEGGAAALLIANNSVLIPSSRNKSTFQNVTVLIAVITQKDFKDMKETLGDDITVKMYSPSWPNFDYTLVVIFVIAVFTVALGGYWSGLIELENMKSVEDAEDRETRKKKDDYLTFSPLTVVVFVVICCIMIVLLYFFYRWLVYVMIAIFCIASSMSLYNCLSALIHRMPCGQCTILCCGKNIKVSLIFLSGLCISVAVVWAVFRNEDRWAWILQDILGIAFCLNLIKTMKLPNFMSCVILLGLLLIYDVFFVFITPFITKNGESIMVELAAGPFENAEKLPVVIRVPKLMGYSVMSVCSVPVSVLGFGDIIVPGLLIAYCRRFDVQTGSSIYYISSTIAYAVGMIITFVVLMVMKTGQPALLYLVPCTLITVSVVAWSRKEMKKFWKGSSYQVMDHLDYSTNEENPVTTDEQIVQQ

[2] = Selectivity ratio of IC50 for human gamma-secretase expressed in HEK293 cells to IC50 for human SPPL2a expressed in HEK293 cells
Method in brief: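 HEK293 transiently transfected: SPPL2a arm with human SPPL2a, VP16-TNFα(aa1-76)-NTF and Gal4-luciferase; γ-secretase arm with human Notch1-VP16-Gal4 plus reporter (endogenous γ-secretase). Compound added 3 h after plating, 10 μM–0.3 nM final, triplicate, 24 h at 37 °C; luminescence read. IC50 from concentration vs normalised luminescence; ratio of the two IC50s.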

SMILES	inhibition [1] [%]	Ratio IC50 [2]
Cc1ncc(F)cc1NC(=O)C[C@H](C(=O)N[C@@H]1C(=O)N2CC3(CC3)CN2C(=O)c2ccccc21)C1CC1	50	
Cc1ccccc1NC(=O)C[C@@H](C)C(=O)N[C@@H]1C(=O)N2CCCN2Cc2ccccc21		52
